In paper PMC6944734 (Alzheimer's & Dementia : Translational Research & Clinical …, 2019):

Test system: primary mouse neuronal cultures
Assay: Synaptic recordings
Format: cell-based
Conditions: compared with the control
How it was run: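 Primary neurons from E18 mouse embryos plated at 10 K per well on coverslips. At DIV 11–13, sister coverslips from the same pups were treated 24 or 72 h before recording with DMSO (n = 4), γ-secretase inhibitor DAPT (n = 5) or test compound (n = 4), and all recorded the same day. Spontaneous miniature events analysed for frequency, interevent interval, amplitude and decay. Access resistance 2–14 MΩ.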

In the case of `C[C@H](NC(=O)Cc1cc(F)cc(F)c1)C(=O)N[C@H](C(=O)OC(C)(C)C)c1ccccc1` [difluorphenacetyl-alanyl phenylglycine t-butyl ester], the “Single quantum (amplitudes below 20 pA) and multiquantal (~35–45 pA) releases” value is reported as “significantly more”.
